Laboratory results reported in ChEMBL document CHEMBL2163204, “Synthesis and nicotinic acetylcholine receptor in vitro and in vivo pharmacological properties of 2'-fluoro-3'-(substituted phenyl)deschloroepibatidine analogues of 2'-fluoro-3'-(4-nitrophenyl)deschloroepibatidine” (J Med Chem, 2012).

System: Mus musculus
Test: Effect on hypothermia in mouse assessed as variation in rectal temperature at 10 mg/kg, sc measured after 30 mins by thermister probe based method
Type: functional
Conditions: route subcutaneous
Outline: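 Rectal temperature measured by thermistor probe inserted 24 mm, before and 30 min after s.c. saline or compound. Change computed for each mouse. Room temperature 21–24 °C.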

| Compound | Activity [%] |
| --- | --- |
| NS(=O)(=O)c1ccc(-c2cc(C3CC4CCC3N4)cnc2F)cc1 (racemic) | 0 |
| CS(=O)(=O)c1ccc(-c2cc(C3CC4CCC3N4)cnc2F)cc1 (racemic) | 1 |
| O=S(=O)(c1ccc(-c2cc(C3CC4CCC3N4)cnc2F)cc1)C(F)(F)F (racemic) | 0 |
| Fc1ncc(C2CC3CCC2N3)cc1-c1ccc(C(F)(F)F)cc1 (racemic) | 0 |

System: Mus musculus
Test: Antinociception activity in mouse at 10 mg/kg, sc after 5 mins by tail-flick method
Type: functional
Conditions: route subcutaneous
Outline: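 Mouse tail-flick: baseline latency 2–4 s, 10 s cutoff, tested 5 min after s.c. injection. %MPE = (test−control)/(10−control)×100. Eight to twelve mice per dose.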

| Compound | Activity [%] |
| --- | --- |
| CS(=O)(=O)c1ccc(-c2cc(C3CC4CCC3N4)cnc2F)cc1 (racemic) | 6 |
| O=S(=O)(c1ccc(-c2cc(C3CC4CCC3N4)cnc2F)cc1)C(F)(F)F (racemic) | 3 |

Target: T1, Neuronal acetylcholine receptor subunit alpha-7 (Rattus norvegicus, UniProt Q05941)
T1 sequence (Q05941 whole entry): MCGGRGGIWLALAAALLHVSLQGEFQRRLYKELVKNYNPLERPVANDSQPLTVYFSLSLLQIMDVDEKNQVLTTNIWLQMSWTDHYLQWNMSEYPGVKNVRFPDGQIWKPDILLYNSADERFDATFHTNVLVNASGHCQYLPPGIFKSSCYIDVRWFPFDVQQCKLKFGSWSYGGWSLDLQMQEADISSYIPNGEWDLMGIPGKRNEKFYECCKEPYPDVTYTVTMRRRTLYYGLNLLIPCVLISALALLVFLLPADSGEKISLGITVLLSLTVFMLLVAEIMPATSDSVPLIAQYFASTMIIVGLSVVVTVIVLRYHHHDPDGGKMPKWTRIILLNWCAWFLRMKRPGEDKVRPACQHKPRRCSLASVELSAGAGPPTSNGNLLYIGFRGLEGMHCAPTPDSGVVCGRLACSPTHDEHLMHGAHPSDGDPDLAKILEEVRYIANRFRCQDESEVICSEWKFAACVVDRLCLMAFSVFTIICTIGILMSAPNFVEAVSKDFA
Test: Displacement of [125I]iodoMLA from rat cerebral cortex alpha7 nAChR at 50 nM incubated for 2 hrs by microplate scintillation assay
Type: tissue-based
Conditions: not given
Outline: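 Rat cerebral cortex membranes (3 mg wet weight) in Tris assay buffer pH 7.4. Run in triplicate, 2 h on ice. Nonspecific binding with 300 µM (–)-nicotine. Filtered onto BSA-presoaked GF/B and counted by microplate scintillation.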

| Compound | Ki [µM] |
| --- | --- |
| NS(=O)(=O)c1ccc(-c2cc(C3CC4CCC3N4)cnc2F)cc1 (racemic) | > 2 |
| O=S(=O)(c1ccc(-c2cc(C3CC4CCC3N4)cnc2F)cc1)C(F)(F)F (racemic) | > 2 |
| Fc1ncc(C2CC3CCC2N3)cc1-c1ccc(C(F)(F)F)cc1 (racemic) | > 2 |

Target: Neuronal acetylcholine receptor subunit alpha-7 (Rattus norvegicus) (UniProt Q05941)
Sequence (Q05941 whole entry): as above
Test: Agonist activity at rat alpha7 nAChR expressed in Xenopus laevis oocytes at 100 uM after 2 to 6 days by two electrode voltage clamp assay relative to acetylcholine
Type: functional, cell-based
Conditions: Oocyte
Outline: (§1)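 Two-electrode voltage clamp on Xenopus oocytes injected with rat subunit cRNA (α3β4 at 1:1 molar ratio), incubated at 19 °C in modified Barth's saline (pH 7.6). Oocytes perfused with ND96 (pH 7.5) at 20–25 °C. 100 µM compound applied for 15 s (α3β4) or 5 s (α7), 3-min washes. Response compared with the mean of three preceding ACh applications and expressed as % of maximal ACh response.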

| Compound | %max [%] |
| --- | --- |
| NS(=O)(=O)c1ccc(-c2cc(C3CC4CCC3N4)cnc2F)cc1 (racemic) | 1.8 |
| CS(=O)(=O)c1ccc(-c2cc(C3CC4CCC3N4)cnc2F)cc1 (racemic) | 3 |
| O=S(=O)(c1ccc(-c2cc(C3CC4CCC3N4)cnc2F)cc1)C(F)(F)F (racemic) | 1.8 |
| Fc1ncc(C2CC3CCC2N3)cc1-c1ccc(C(F)(F)F)cc1 (racemic) | 4 |

Target: not listed separately
Test: Displacement of [3H]epibatidine from rat cerebral cortex alpha4beta2* nAChR incubated for 4 hrs by liquid scintillation assay
Type: tissue-based
Conditions: not given
Outline: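 Washed rat cerebral cortex membranes (3 mg wet weight) in 50 mM Tris pH 7.4 with 120 mM NaCl, 5 mM KCl, 2 mM CaCl2, 1 mM MgCl2. 4 h at room temperature. Nonspecific binding with 300 µM (–)-nicotine. Filtration on PEI-soaked GF/B. Ki from IC50 by Cheng–Prusoff.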

| Compound | Ki [pM] |
| --- | --- |
| NS(=O)(=O)c1ccc(-c2cc(C3CC4CCC3N4)cnc2F)cc1 (racemic) | 940 |
| CS(=O)(=O)c1ccc(-c2cc(C3CC4CCC3N4)cnc2F)cc1 (racemic) | 170 |
| O=S(=O)(c1ccc(-c2cc(C3CC4CCC3N4)cnc2F)cc1)C(F)(F)F (racemic) | 30 |
| Fc1ncc(C2CC3CCC2N3)cc1-c1ccc(C(F)(F)F)cc1 (racemic) | 440 |

System: Mus musculus
Test: Antagonist activity in sc dosed mouse assessed as inhibition of nicotine-induced antinociception after 5 mins by tail flick method
Type: functional
Conditions: not given

| Compound | AD50 [mg/kg] |
| --- | --- |
| NS(=O)(=O)c1ccc(-c2cc(C3CC4CCC3N4)cnc2F)cc1 (racemic) | 0.0009 |
| CS(=O)(=O)c1ccc(-c2cc(C3CC4CCC3N4)cnc2F)cc1 (racemic) | 0.018 |
| O=S(=O)(c1ccc(-c2cc(C3CC4CCC3N4)cnc2F)cc1)C(F)(F)F (racemic) | 1.6 |

Target: T2, Neuronal acetylcholine receptor; alpha4/beta2 (Rattus norvegicus) (UniProt P09483+P12390)
Test: Antagonist activity at rat alpha4beta2 nAChR expressed in Xenopus laevis oocytes assessed as inhibition of acetylcholine-induced response at 100 uM after 2 to 6 days by two electrode voltage clamp assay
Type: functional, cell-based
Conditions: Oocyte
Outline: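 Xenopus oocytes expressing rat nAChRs (α4β2 and α3β4 subunits injected at 1:1), recorded by two-electrode voltage clamp in ND96 (pH 7.5) at 20–25 °C. Current compared with the mean of three preceding ACh-alone responses and given as % remaining.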

| Compound | inhibition [%] |
| --- | --- |
| NS(=O)(=O)c1ccc(-c2cc(C3CC4CCC3N4)cnc2F)cc1 (racemic) | 4 |
| O=S(=O)(c1ccc(-c2cc(C3CC4CCC3N4)cnc2F)cc1)C(F)(F)F (racemic) | 7 |
| Fc1ncc(C2CC3CCC2N3)cc1-c1ccc(C(F)(F)F)cc1 (racemic) | 8 |

Target: Neuronal acetylcholine receptor; alpha4/beta2 (Rattus norvegicus, UniProt P09483+P12390)
Sequence (P09483 whole entry): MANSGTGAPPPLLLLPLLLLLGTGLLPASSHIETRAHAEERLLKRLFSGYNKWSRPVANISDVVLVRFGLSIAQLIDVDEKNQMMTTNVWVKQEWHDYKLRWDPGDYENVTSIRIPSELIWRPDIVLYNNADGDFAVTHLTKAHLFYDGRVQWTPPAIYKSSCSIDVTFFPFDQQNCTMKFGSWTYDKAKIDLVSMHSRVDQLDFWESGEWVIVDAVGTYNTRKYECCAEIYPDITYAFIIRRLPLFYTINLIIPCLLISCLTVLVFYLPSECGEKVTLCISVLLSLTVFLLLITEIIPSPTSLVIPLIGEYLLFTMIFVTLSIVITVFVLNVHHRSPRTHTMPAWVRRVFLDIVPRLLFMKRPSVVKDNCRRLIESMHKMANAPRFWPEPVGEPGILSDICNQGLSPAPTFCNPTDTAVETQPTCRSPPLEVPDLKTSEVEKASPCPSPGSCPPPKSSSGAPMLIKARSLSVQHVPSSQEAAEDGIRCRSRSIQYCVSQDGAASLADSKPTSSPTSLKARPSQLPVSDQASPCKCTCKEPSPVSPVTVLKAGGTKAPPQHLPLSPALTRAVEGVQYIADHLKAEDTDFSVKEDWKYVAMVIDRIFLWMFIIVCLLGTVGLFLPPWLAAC
Sequence (P12390 whole entry): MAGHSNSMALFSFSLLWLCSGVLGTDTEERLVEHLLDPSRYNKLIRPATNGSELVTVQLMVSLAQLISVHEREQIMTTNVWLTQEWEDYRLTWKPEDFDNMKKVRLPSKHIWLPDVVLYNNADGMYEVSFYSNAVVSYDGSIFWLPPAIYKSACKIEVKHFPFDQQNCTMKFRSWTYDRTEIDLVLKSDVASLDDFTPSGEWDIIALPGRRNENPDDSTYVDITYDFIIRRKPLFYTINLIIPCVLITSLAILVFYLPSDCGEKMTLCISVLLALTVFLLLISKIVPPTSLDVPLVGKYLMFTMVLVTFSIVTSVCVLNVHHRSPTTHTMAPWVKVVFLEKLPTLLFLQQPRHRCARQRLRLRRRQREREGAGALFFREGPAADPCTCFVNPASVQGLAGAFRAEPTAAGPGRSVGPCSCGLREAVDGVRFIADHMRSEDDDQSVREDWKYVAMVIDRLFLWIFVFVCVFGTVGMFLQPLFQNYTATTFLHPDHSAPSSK
Test: Antagonist activity at rat alpha4beta2 nAChR expressed in Xenopus laevis oocytes assessed as inhibition of acetylcholine-induced response after 2 to 6 days by two electrode voltage clamp assay
Type: functional, cell-based, Oocyte
Conditions: not given

| Compound | IC50 [µM] |
| --- | --- |
| CS(=O)(=O)c1ccc(-c2cc(C3CC4CCC3N4)cnc2F)cc1 (racemic) | 2.8 |
| Fc1ncc(C2CC3CCC2N3)cc1-c1ccc(C(F)(F)F)cc1 (racemic) | 6 |

Target: Neuronal acetylcholine receptor subunit alpha-7 (Rattus norvegicus) (UniProt Q05941)
Test: Antagonist activity at rat alpha7 nAChR expressed in Xenopus laevis oocytes assessed as inhibition of acetylcholine-induced response at 100 uM after 2 to 6 days by two electrode voltage clamp assay
Type: functional, cell-based
Conditions: Oocyte

| Compound | inhibition [%] |
| --- | --- |
| NS(=O)(=O)c1ccc(-c2cc(C3CC4CCC3N4)cnc2F)cc1 (racemic) | 18 |
| CS(=O)(=O)c1ccc(-c2cc(C3CC4CCC3N4)cnc2F)cc1 (racemic) | 33 |
| O=S(=O)(c1ccc(-c2cc(C3CC4CCC3N4)cnc2F)cc1)C(F)(F)F (racemic) | 42 |
| Fc1ncc(C2CC3CCC2N3)cc1-c1ccc(C(F)(F)F)cc1 (racemic) | 3 |

Target: T3, Neuronal acetylcholine receptor; alpha3/beta4 (Rattus norvegicus) (UniProt P04757+P12392)
Test: Agonist activity at rat alpha3beta4 nAChR expressed in Xenopus laevis oocytes at 100 uM after 2 to 6 days by two electrode voltage clamp assay relative to acetylcholine
Type: functional, cell-based
Conditions: Oocyte
Outline: as §1

| Compound | %max [%] |
| --- | --- |
| NS(=O)(=O)c1ccc(-c2cc(C3CC4CCC3N4)cnc2F)cc1 (racemic) | 0 |
| CS(=O)(=O)c1ccc(-c2cc(C3CC4CCC3N4)cnc2F)cc1 (racemic) | 0 |
| O=S(=O)(c1ccc(-c2cc(C3CC4CCC3N4)cnc2F)cc1)C(F)(F)F (racemic) | 1.9 |
| Fc1ncc(C2CC3CCC2N3)cc1-c1ccc(C(F)(F)F)cc1 (racemic) | 0 |

System: Mus musculus
Test: Antinociception activity in mouse assessed as reaction time taken for jumping or licking paws at 10 mg/kg, sc after 5 mins by hot plate method
Type: functional
Conditions: route subcutaneous
Outline: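 Mice placed on a 55 °C hot plate; latency is time to jump or paw-lick. Two baseline latencies taken at least 10 min apart. Tested 5 min after s.c. dosing. %MPE computed with a 40 s maximum. Eight mice per dose.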

| Compound | Activity [%] |
| --- | --- |
| NS(=O)(=O)c1ccc(-c2cc(C3CC4CCC3N4)cnc2F)cc1 (racemic) | 19 |
| CS(=O)(=O)c1ccc(-c2cc(C3CC4CCC3N4)cnc2F)cc1 (racemic) | 1 |
| Fc1ncc(C2CC3CCC2N3)cc1-c1ccc(C(F)(F)F)cc1 (racemic) | 6 |

System: Mus musculus
Test: Effect on spontaneous locomotor activity in mouse at 10 mg/kg, sc after 5 mins by photocell based method
Type: functional
Conditions: route subcutaneous
Outline: (§2)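 Mice put into photocell activity cages 5 min after s.c. saline or compound. Beam interruptions counted over the next 10 min.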

| Compound | Activity [%] |
| --- | --- |
| NS(=O)(=O)c1ccc(-c2cc(C3CC4CCC3N4)cnc2F)cc1 (racemic) | 5 |
| CS(=O)(=O)c1ccc(-c2cc(C3CC4CCC3N4)cnc2F)cc1 (racemic) | 12 |
| Fc1ncc(C2CC3CCC2N3)cc1-c1ccc(C(F)(F)F)cc1 (racemic) | 5 |

System: Mus musculus
Test: Antagonist activity in sc dosed mouse assessed as inhibition of nicotine-induced antinociception after 5 mins by hot plate method
Type: functional
Conditions: not given

| Compound | AD50 [mg/kg] |
| --- | --- |
| NS(=O)(=O)c1ccc(-c2cc(C3CC4CCC3N4)cnc2F)cc1 (racemic) | 1 |
| CS(=O)(=O)c1ccc(-c2cc(C3CC4CCC3N4)cnc2F)cc1 (racemic) | 2.6 |
| Fc1ncc(C2CC3CCC2N3)cc1-c1ccc(C(F)(F)F)cc1 (racemic) | 6 |

System: Mus musculus
Test: Effect on spontaneous locomotor activity in sc dosed mouse after 5 mins by photocell based method
Type: functional
Conditions: not given
Outline: as §2

| Compound | ED50 [mg/kg] |
| --- | --- |
| O=S(=O)(c1ccc(-c2cc(C3CC4CCC3N4)cnc2F)cc1)C(F)(F)F (racemic) | 4.2 |

Target: Neuronal acetylcholine receptor; alpha3/beta4 (Rattus norvegicus, UniProt P04757+P12392)
Sequence (P04757 whole entry): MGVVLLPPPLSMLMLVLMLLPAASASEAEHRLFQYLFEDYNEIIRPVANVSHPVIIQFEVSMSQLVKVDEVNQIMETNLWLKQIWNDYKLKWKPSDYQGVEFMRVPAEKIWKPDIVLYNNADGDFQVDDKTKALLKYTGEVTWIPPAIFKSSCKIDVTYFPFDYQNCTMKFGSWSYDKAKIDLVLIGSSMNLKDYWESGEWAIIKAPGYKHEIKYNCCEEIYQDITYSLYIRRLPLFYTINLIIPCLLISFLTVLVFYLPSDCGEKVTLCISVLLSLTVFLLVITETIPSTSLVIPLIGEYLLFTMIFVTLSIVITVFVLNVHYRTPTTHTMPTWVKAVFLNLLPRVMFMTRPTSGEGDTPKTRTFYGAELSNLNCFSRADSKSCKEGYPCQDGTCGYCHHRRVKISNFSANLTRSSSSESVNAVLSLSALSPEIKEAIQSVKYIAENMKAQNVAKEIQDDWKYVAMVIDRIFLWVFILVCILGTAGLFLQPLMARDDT
Sequence (P12392 whole entry): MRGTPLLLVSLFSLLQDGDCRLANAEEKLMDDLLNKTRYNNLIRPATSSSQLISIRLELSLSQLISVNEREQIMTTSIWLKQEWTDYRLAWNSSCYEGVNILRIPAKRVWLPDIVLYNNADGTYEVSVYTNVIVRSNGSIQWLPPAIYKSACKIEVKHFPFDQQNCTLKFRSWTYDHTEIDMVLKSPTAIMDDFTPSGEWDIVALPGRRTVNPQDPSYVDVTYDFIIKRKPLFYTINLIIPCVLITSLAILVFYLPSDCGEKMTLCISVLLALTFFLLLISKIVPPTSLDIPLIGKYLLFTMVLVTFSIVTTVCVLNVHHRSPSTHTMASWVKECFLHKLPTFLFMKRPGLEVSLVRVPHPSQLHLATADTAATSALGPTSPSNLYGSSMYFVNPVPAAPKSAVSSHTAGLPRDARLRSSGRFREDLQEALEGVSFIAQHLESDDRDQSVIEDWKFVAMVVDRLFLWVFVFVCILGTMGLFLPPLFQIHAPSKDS
Test: Antagonist activity at rat alpha3beta4 nAChR expressed in Xenopus laevis oocytes assessed as inhibition of acetylcholine-induced response after 2 to 6 days by two electrode voltage clamp assay
Type: functional, cell-based, Oocyte
Conditions: not given

| Compound | IC50 [µM] |
| --- | --- |
| CS(=O)(=O)c1ccc(-c2cc(C3CC4CCC3N4)cnc2F)cc1 (racemic) | 11 |
| Fc1ncc(C2CC3CCC2N3)cc1-c1ccc(C(F)(F)F)cc1 (racemic) | 5 |

Target: T2, Neuronal acetylcholine receptor; alpha4/beta2 (Rattus norvegicus)
Test: Agonist activity at rat alpha4beta2 nAChR expressed in Xenopus laevis oocytes at 100 uM after 2 to 6 days by two electrode voltage clamp assay relative to acetylcholine
Type: functional, cell-based
Conditions: Oocyte

| Compound | %max [%] |
| --- | --- |
| NS(=O)(=O)c1ccc(-c2cc(C3CC4CCC3N4)cnc2F)cc1 (racemic) | 0 |
| CS(=O)(=O)c1ccc(-c2cc(C3CC4CCC3N4)cnc2F)cc1 (racemic) | 0 |
| O=S(=O)(c1ccc(-c2cc(C3CC4CCC3N4)cnc2F)cc1)C(F)(F)F (racemic) | 0 |
| Fc1ncc(C2CC3CCC2N3)cc1-c1ccc(C(F)(F)F)cc1 (racemic) | 0 |

Target: T3, Neuronal acetylcholine receptor; alpha3/beta4 (Rattus norvegicus)
Test: Antagonist activity at rat alpha3beta4 nAChR expressed in Xenopus laevis oocytes assessed as inhibition of acetylcholine-induced response at 100 uM after 2 to 6 days by two electrode voltage clamp assay
Type: functional, cell-based
Conditions: Oocyte
Outline: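 Xenopus oocytes expressing rat nAChRs (α4β2 and α3β4 subunits injected at 1:1), recorded by two-electrode voltage clamp in ND96 (pH 7.5) at 20–25 °C. […] Current compared with the mean of three preceding ACh-alone responses and given as % remaining.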

| Compound | inhibition [%] |
| --- | --- |
| NS(=O)(=O)c1ccc(-c2cc(C3CC4CCC3N4)cnc2F)cc1 (racemic) | 5 |
| CS(=O)(=O)c1ccc(-c2cc(C3CC4CCC3N4)cnc2F)cc1 (racemic) | 25 |
| O=S(=O)(c1ccc(-c2cc(C3CC4CCC3N4)cnc2F)cc1)C(F)(F)F (racemic) | 15 |
| Fc1ncc(C2CC3CCC2N3)cc1-c1ccc(C(F)(F)F)cc1 (racemic) | 4 |

System: Mus musculus
Test: Antagonist activity in mouse assessed as inhibition of nicotine-induced antinociception at 10000 ug/kg, sc after 5 mins by hot plate method
Type: functional
Conditions: not given

| Compound | inhibition in vivo at 10 mg/kg [%] |
| --- | --- |
| O=S(=O)(c1ccc(-c2cc(C3CC4CCC3N4)cnc2F)cc1)C(F)(F)F (racemic) | 50 |

Target: T1, Neuronal acetylcholine receptor subunit alpha-7
Test: Antagonist activity at rat alpha7 nAChR expressed in Xenopus laevis oocytes assessed as inhibition of acetylcholine-induced response after 2 to 6 days by two electrode voltage clamp assay
Type: functional, cell-based, Oocyte
Conditions: not given

| Compound | IC50 [µM] |
| --- | --- |
| Fc1ncc(C2CC3CCC2N3)cc1-c1ccc(C(F)(F)F)cc1 (racemic) | 4 |
